In ChEMBL document CHEMBL4266059, “Synthesis of Cyanoenone-Modified Diterpenoid Analogs as Novel Bmi-1-Mediated Antitumor Agents” (ACS Med Chem Lett, 2018):
Activity calls are given as the source filed them. The calls are words filed in the database; no cut-off is given here.

Key:
HCT-116 [1] = test: Antimigratory activity against human HCT116 cells after 24 hrs by crystal violet staining based transwell migration assay; assay type: functional, cell-based
Outline: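 HCT116 cells were tested for migration through a transwell chamber at 0.5 and 1 μM, compared against an untreated (0 μM) control. Significance was assessed versus that control.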

HCT-116 [2] = test: Inhibition of cancer stem cell proliferation in human HCT116 cells assessed as CD133/CD44-positive cell population at 1 uM after 48 hrs by flow cytometry (reference value: 85.1 to 86.6%); assay type: functional; design: scale not given: the % may be the effect or the level left
[3] = Antiproliferative activity against HAF after 72 hrs by SRB assay; design: species or system Homo sapiens
[4] = Selectivity index, ratio of IC50 for HAF to IC50 for human HT-29 cells; assay type: toxicity; settings: HAF cells versus HT-29 cells, read-out: Ratio IC50
Mus musculus [5] = test: Decrease in Bmi1 expression in tumors of nude mouse xenografted with human HCT116 cells at 10 mg/kg/day, ip for 18 days by IHC analysis; assay type: functional, organism-based
Outline: (§1)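 Subcutaneous HCT116 xenografts in nude mice, randomized into groups of n = 6. Dosing was daily intraperitoneal injection for 18 days with DMSO as vehicle control. Mice were then sacrificed, and excised tumors were stained by immunohistochemistry for Ki67 and Bmi-1, compared with vehicle-treated controls.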

Mus musculus [6] = test: Toxicity in nude mouse xenografted with human HCT116 cells assessed as change in body weight at 10 mg/kg/day, ip for 18 days; assay type: organism-based; settings: in vivo, 432 h
HCT-116 [7] = test: Antiproliferative activity against human HCT116 cells after 72 hrs by SRB assay; assay type: functional, cell-based; settings: HCT-116, 72 h
HCT-116 [8] = test: Effect on total H2A protein expression in human HCT116 cells at 0.5 to 4 uM after 8 hrs by Western blot analysis; assay type: functional, cell-based
Outline: (§2)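 HCT116 cells treated with test agents at the indicated concentrations for 8 h. Bmi-1, H2A-K119 ubiquitinated H2A (ub-H2A), total H2A and Ring1b detected by Western blot.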

HCT-116 [9] = test: Induction of apoptosis in human HCT116 cells at 1 uM after 48 hrs by Annexin V/propidium iodide staining based flow cytometry relative to control; assay type: functional
[10] = Selectivity index, ratio of IC50 for HAF to IC50 for human HCT8 cells; assay type: toxicity; settings: HAF cells versus HCT8 cells, read-out: Ratio IC50
[11] = target: T1, Polycomb complex protein BMI-1 (Homo sapiens) (UniProt P35226); test: Inhibition of Bmi1 in human HCT116 cells assessed as reduction in H2A-K119Ub level after 8 hrs by Western blot analysis; assay type: cell-based; outline: as §2
T1 sequence (whole entry): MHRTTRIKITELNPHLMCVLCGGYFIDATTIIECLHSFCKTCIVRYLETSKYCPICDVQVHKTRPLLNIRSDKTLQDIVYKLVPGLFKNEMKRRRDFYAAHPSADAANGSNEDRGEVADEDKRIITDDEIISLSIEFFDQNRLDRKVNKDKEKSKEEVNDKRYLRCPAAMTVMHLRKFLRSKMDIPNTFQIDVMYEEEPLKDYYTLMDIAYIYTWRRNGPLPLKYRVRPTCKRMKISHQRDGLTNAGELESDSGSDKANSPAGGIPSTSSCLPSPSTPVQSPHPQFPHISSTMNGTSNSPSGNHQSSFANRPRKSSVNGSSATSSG

HCT-116 [12] = test: Antitumor activity against human HCT116 cells xenografted in nude mouse assessed as tumor growth inhibition at 10 mg/kg/day, ip for 18 days; assay type: functional, organism-based
Outline: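 Nude mice bearing subcutaneous HCT116 tumors, randomized four groups (n = 6 each), including a DMSO vehicle group. Dosing was intraperitoneal once daily for 18 days, then sacrifice. Removed tumors were weighed and tumor volume recorded, and body weight was followed. Significance was tested versus vehicle control.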

HCT-116 [13] = test: Inhibition of colony formation in human HCT116 cells at 0.1 to 0.4 uM after 7 days by crystal violet staining based assay; assay type: functional, cell-based
HT-29 = test: Antiproliferative activity against human HT-29 cells after 72 hrs by SRB assay; assay type: functional, cell-based; settings: HT-29, 72 h
HCT-116 [14] = test: Effect on total Ring1b protein expression in human HCT116 cells at 0.5 to 4 uM after 8 hrs by Western blot analysis; assay type: functional, cell-based; outline: as §2
HCT-116 [15] = test: Inhibition of Bmi1 protein expression in human HCT116 cells after 8 hrs by Western blot analysis; assay type: functional, cell-based; settings: for IC50: HCT-116, 8 h
HCT-116 [16] = test: Antitumor activity against human HCT116 cells xenografted in nude mouse assessed as reduction in Ki67 expression in tumor at 10 mg/kg/day, ip for 18 days by IHC analysis; assay type: functional, organism-based; outline: as §1
HCT-8 = test: Antiproliferative activity against human HCT8 cells after 72 hrs by SRB assay; assay type: functional, cell-based; settings: HCT-8, 72 h
[17] = Selectivity index, ratio of IC50 for HAF to IC50 for human HCT116 cells; assay type: toxicity; settings: HAF cells versus HCT116 cells, read-out: Ratio IC50
HCT-116 [18] = test: Antimigratory activity against human HCT116 cells at 1 uM after 24 hrs by crystal violet staining based transwell migration assay relative to control; assay type: functional
Outline: (§3)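 HCT116 cells in transwell chambers; migration compared with untreated control (0 μM).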

Mus musculus [19] = test: Toxicity in nude mouse xenografted with human HCT116 cells assessed as abnormality in spleen at 5 to 10 mg/kg/day, ip for 18 days by hematoxylin and eosin staining based microscopic analysis; assay type: organism-based; settings: in vivo, 432 h
Outline: (§4)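 HCT116 subcutaneous xenografts in nude mice; mice randomized into groups of n = 6 and given vehicle (DMSO), test article or reference intraperitoneally daily for 18 days, then sacrificed. End points were excised tumor weight and volume, body weight, histology of heart, liver, spleen, lung and kidney, and immunohistochemistry of tumors for Ki67 and Bmi-1.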

Mus musculus [20] = test: Toxicity in nude mouse xenografted with human HCT116 cells assessed as abnormality in liver at 5 to 10 mg/kg/day, ip for 18 days by hematoxylin and eosin staining based microscopic analysis; assay type: organism-based; settings: in vivo, 432 h; outline: as §4
Mus musculus [21] = test: Toxicity in nude mouse xenografted with human HCT116 cells assessed as abnormality in heart at 5 to 10 mg/kg/day, ip for 18 days by hematoxylin and eosin staining based microscopic analysis; assay type: organism-based; settings: in vivo, 432 h; outline: as §4
HCT-116 [22] = test: Antitumor activity against human HCT116 cells xenografted in nude mouse assessed as reduction in Ki67 expression in tumor at 5 to 10 mg/kg/day, ip for 18 days by IHC analysis; assay type: functional, organism-based; outline: as §4
HCT-116 [23] = test: Antitumor activity against human HCT116 cells xenografted in nude mouse assessed as tumor growth inhibition at 5 mg/kg/day, ip for 18 days; assay type: functional, organism-based; outline: as §4
Mus musculus [24] = test: Toxicity in nude mouse xenografted with human HCT116 cells assessed as abnormality in lung at 5 to 10 mg/kg/day, ip for 18 days by hematoxylin and eosin staining based microscopic analysis; assay type: organism-based; settings: in vivo, 432 h; outline: as §4
Mus musculus [25] = test: Toxicity in nude mouse xenografted with human HCT116 cells assessed as change in body weight at 5 to 10 mg/kg/day, ip for 18 days; assay type: organism-based; settings: in vivo, 432 h; outline: as §4
Mus musculus [26] = test: Decrease in Bmi1 expression in tumors of nude mouse xenografted with human HCT116 cells at 5 to 10 mg/kg/day, ip for 18 days by IHC analysis; assay type: functional, organism-based; outline: as §4
HCT-116 [27] = test: Inhibition of colony formation in human HCT116 cells after 7 days by crystal violet staining based assay; assay type: functional, cell-based
Outline: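 HCT116 colony formation assay over a concentration series; read-out was colony number and size.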

Mus musculus [28] = test: Toxicity in nude mouse xenografted with human HCT116 cells assessed as abnormality in kidney at 5 to 10 mg/kg/day, ip for 18 days by hematoxylin and eosin staining based microscopic analysis; assay type: organism-based; settings: in vivo, 432 h; outline: as §4
HCT-116 [29] = test: Inhibition of cancer stem cell proliferation in human HCT116 cells assessed as decrease in CD133/CD44-positive cell population after 48 hrs by flow cytometry; assay type: functional, cell-based
Outline: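 HCT116 cells, which coexpress CD133 and CD44; the CD133+/CD44+ stem-like population was quantified by flow cytometry after treatment over a concentration series.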

HCT-116 [30] = test: Antimigratory activity against human HCT116 cells at 0.5 uM after 24 hrs by crystal violet staining based transwell migration assay relative to control; assay type: functional; outline: as §3
HCT-116 [31] = test: Induction of apoptosis in human HCT116 cells after 48 hrs by Annexin V/propidium iodide staining based flow cytometry; assay type: functional, cell-based
Outline: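 HCT116 cells treated for 48 h; apoptosis scored by flow cytometry as early and late apoptotic fractions, compared with untreated controls.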

Compound | Activity (HCT-116 [1]) | Activity (HCT-116 [2]) [%] | IC50 [3] [nM] | selectivity ratio [4] | IC50 (HCT-116 [7]) [nM] | Activity (HCT-116 [8]) | Activity (HCT-116 [9]) [%] | selectivity ratio [10] | inhibition [11] | IC50 (HT-29) [nM] | Activity (HCT-116 [14]) | inhibition (HCT-116 [15]) | IC50 (HCT-116 [15]) [nM] | IC50 (HCT-8) [nM] | selectivity ratio [17] | other results
COc1cc(Br)c(Nc2nc(-c3c(C)nc4ncccn34)cs2)c(Br)c1 | Dose-dependent effect | 79.7 | 1030 | 1.6 to 1.7 | 650 | inactive | 14.74 | 1.6 to 1.7 | Dose-dependent effect | 610 | inactive | Dose-dependent effect | 700 | 590 | 1.6 to 1.7 | Activity (Mus musculus [5]): Active; Activity (Mus musculus [6]): Non-Toxic; TGI (HCT-116 [12]): Active; inhibition (HCT-116 [13]): Active; Activity (HCT-116 [16]): Active
COc1cc2c(cc1C(=O)Nc1ccccc1OC(F)(F)F)CC[C@H]1C(C)(C)C(=O)C(C#N)=C[C@]21C | Dose-dependent effect | 56.1 | 3280 | 7.3 to 13.1 | 250 | inactive | 20.29 | 7.3 to 13.1 | Dose-dependent effect | 450 | inactive | Dose-dependent effect | 830 | 360 | 7.3 to 13.1 | Activity (HCT-116 [18]): 70%; Activity (Mus musculus [19]): Non-Toxic; Activity (Mus musculus [20]): Non-Toxic; Activity (Mus musculus [21]): Non-Toxic; Activity (HCT-116 [22]): Active; TGI (HCT-116 [23]): Active; Activity (Mus musculus [24]): Non-Toxic; Activity (Mus musculus [25]): Non-Toxic; Activity (Mus musculus [26]): Active; inhibition (HCT-116 [27]): Dose-dependent effect; Activity (Mus musculus [28]): Non-Toxic; inhibition (HCT-116 [29]): Dose-dependent effect; Activity (HCT-116 [30]): 30%; Activity (HCT-116 [31]): Dose-dependent effect
